Screens: PubChem BioAssay, several laboratories
A selection: hits, their analogues and other compounds. The true share with any hit is near 4.7%.
MrgX1 agonist: agonists of human MrgX1 receptor, primary screen, HEK293 cells, Fluo-4 calcium flux; Mas-related G-protein coupled receptor member X1 (Homo sapiens), Q96LB2; Fluo-4 calcium fluorescence, agonist mode; stronger effect = higher value; B-score at 10 µM; actives 0.44% (n = 310,000);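 active = calcium response B-score plate-corrected fluorescence ratio at least 3 library SD, with starting fluorescence B-score inside 5 SD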
Target sequence (Q96LB2 whole entry, looked up): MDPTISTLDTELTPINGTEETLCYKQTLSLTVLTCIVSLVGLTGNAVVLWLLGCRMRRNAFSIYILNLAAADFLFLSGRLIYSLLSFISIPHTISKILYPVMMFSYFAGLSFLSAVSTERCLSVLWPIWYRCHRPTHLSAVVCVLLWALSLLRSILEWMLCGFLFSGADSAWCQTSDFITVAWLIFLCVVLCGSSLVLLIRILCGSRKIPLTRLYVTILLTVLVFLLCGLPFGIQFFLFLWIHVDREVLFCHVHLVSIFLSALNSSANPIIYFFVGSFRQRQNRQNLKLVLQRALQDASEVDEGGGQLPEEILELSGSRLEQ
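Test system: HEK293 cells stably expressing human MrgX1 receptor; Input: fifteen thousand cells per well; Dosing: compound delivered in addition one of three; Schedule: overnight seeding, then 1 h dark dye loading; Technique: Fluo-4 NW calcium fluorescence; Measure: B-scored fluorescence response ratio; Controls: positive and negative controls per plate.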
RGS4 pot: RGS4 potentiators or activators, primary screen, cell-based, HEK293 M3R inducible RGS4, calcium flux; AID 463111, 2010; actives 0.92% (n = 310,000); B-score at 10 µM; carbachol calcium flux Fluo4; stronger effect = lower value;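 active = B-score of the integrated calcium signal more than 4 SD below the library mean, with starting fluorescence not abnormally high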;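 note: negative B-score means reduced calcium response which marks RGS4 activation or potentiation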
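Assay system: HEK293 FlpIn-TREx cells, stable M3R, doxycycline-inducible RGS4 / Probe or stimulus: carbachol, ECmax concentration / Times: overnight RGS4 induction, 30 min dye load 37 °C, 20 min compound RT / Signal: kinetic calcium fluorescence imaging with Fluo4-AM dye, 2 µM / Measure: Agonist-evoked peak-minus-minimum fluorescence over baseline, integrated ratio, B score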
RGS4 block: RGS4 inhibitors, primary screen, cell-based, HEK293 M3R inducible RGS4, calcium flux; actives 0.45% (n = 310,000); AID 463165, 2010; Fluo-4 calcium flux; stronger effect = higher value; triggered by carbachol at its EC20; B-score at 10 µM; Regulator of G-protein signaling 4 (Homo sapiens), P49798;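 active = B-score, a plate-corrected calcium signal, over three deviations above library mean, with baseline fluorescence within five deviations of library mean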;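 note: RGS4 expression induced by doxycycline in cells with stable M3 receptor; B-score is computed from the integrated fluorescence ratio over baseline after carbachol; higher B-score means a larger calcium signal and so more RGS4 inhibition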
Target sequence (P49798 whole entry, looked up): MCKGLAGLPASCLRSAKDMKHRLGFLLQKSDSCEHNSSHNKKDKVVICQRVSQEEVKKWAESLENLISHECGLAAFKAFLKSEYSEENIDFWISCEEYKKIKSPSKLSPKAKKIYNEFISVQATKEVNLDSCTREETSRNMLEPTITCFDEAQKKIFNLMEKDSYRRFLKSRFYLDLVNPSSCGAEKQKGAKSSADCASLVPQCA
MrgX1 antagonist: antagonists of human MrgX1 receptor, primary screen, HEK293 cells, Fluo-4 calcium flux | Mas-related G-protein coupled receptor member X1 (Homo sapiens), Q96LB2 | actives 1.3% (n = 310,000) | AID 588676, 2011 | BAM8-22 antagonism; stronger effect = lower value | B-score at 10 µM;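 active = calcium-response B-score plate-corrected more than 3 library SD below zero, starting fluorescence within 5 deviations, no agonist response on first addition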;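 note: peak minus trough fluorescence over baseline after final BAM8-22 challenge near maximal dose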
KCC2 mod: KCC2 cotransporter modulators, thallium flux, primary screen, cell-based, HEK293 KCC2, FluoZin-2 fluorescence, MLSMR; Solute carrier family 12 member 5 (Homo sapiens), Q9H2X9; KCC2 cells, thallium flux FluoZin-2 fluorescence; B-score of Tl+ flux slope (higher = more flux/activation; lower = inhibition) at 10 µM; actives 2.2% (n = 190,000);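 active = thallium flux slope and its plate-corrected score both differing from the plate sample mean at a set confidence after two filtering rounds, in either direction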;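 note: slope of fluorescence scaled to starting intensity during 10 to 20 s after thallium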
MrgX1 allo act: positive allosteric modulators of MrgX1, primary screen, HEK293 cells, Fluo-4 calcium flux; Mas-related G-protein coupled receptor member X1 (Homo sapiens), Q96LB2; FDSS; stronger effect = higher value; B-score at 10 µM; actives 0.63% (n = 310,000); AID 588675, 2011;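 active = plate-corrected calcium response at least 3 library SD above typical, normal starting fluorescence, not activating the receptor alone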;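 note: compound read alongside a low EC10 to EC30 dose of BAM8-22 agonist; peak minus trough fluorescence over baseline measured at the second addition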
KCC2 secondary: KCC2 modulators in sodium-free buffer, confirmation, cell-based, HEK293 KCC2, thallium flux, secondary assay; shares compounds with KCC2 mod; AID 1713, 2009; FluoZin2 fluorescence; stronger effect = higher value; normalised thallium flux (F/F0 slope) at 10 µM; actives 15% (n = 3,700);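 active = thallium flux slope above the same plate's solvent-only control mean plus 3 SD; inconclusive = the two replicate wells disagree; inactive = no significant difference from solvent-only control wells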
KCC2 bumet counter: thallium flux persisting under bumetanide in KCC2 cells, confirmation, counter-screen for KCC2 modulator project, cell-based, HEK293 KCC2, FluoZin2, secondary assay 3. AID 1714, 2009. normalized thallium flux at 10 µM. HEK293-KCC2 + bumetanide/ouabain; stronger effect = higher value. shares compounds with KCC2 mod. actives 49% (n = 3,700);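 active = thallium entry rate above the same plate's blocked-transporter control wells by more than 3 SD; inconclusive = the two repeat wells disagree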;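 note: raw slope of fluorescence over initial fluorescence between 10 and 20 s after thallium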
KCC2 sec2: KCC2 modulators without ouabain present, confirmation, cell-based, HEK293 KCC2, thallium flux, FluoZin2, secondary assay 2; actives 23% (n = 3,700); shares compounds with KCC2 mod; thallium flux FluoZin2 fluorescence; actives lie on both sides; F/F0 rise rate, 10–20 s post-thallium; normalized thallium flux at 10 µM;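 active = thallium flux slope more than 3 SD above or below the plate's solvent-only control mean, mostly below; inconclusive = the two repeat wells disagreed; inactive = no significant shift from solvent-only controls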;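 note: raw slope with 0.1% DMSO as baseline and bumetanide as block control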
HEK293 Tl flux: thallium flux modulation in parental HEK cells, confirmation, counter-screen for KCC2 modulator project, cell-based, counterscreen 1 | shares compounds with KCC2 mod | HEK293 parental cells, thallium flux FluoZin2, ouabain; baseline-ratio fluorescence slope, 10–20 s after thallium | thallium flux rate (normalised fluorescence) at 10 µM | actives 46% (n = 3,700) | AID 1716, 2009;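 active = thallium flux rate significantly above the same plate's solvent-only control wells, beyond their mean plus 3 SD; inconclusive = the two replicate wells gave conflicting results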
KCC2 ouabain: KCC2 inhibitors and activators, ouabain retest, confirmation, HEK-KCC2 cells; shares compounds with KCC2 mod; HEK293-KCC2, thallium flux FluoZin2 fluorescence; bidirectional: low = inhibitor, high = activator; raw Tl+ flux slope (below DMSO = inhibition, above = activation) at 10 µM; actives 48% (n = 3,700);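 active = thallium flux slope beyond 3 SD from same-plate DMSO control mean in most replicates, usually higher, sometimes lower; inconclusive = repeat tests gave conflicting results; inactive = no significant difference from controls in most replicates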;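 note: slope of initial-normalized fluorescence between seconds 10 and 20 after thallium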
HEK293 Tl flux2: native HEK Tl+ uptake effects, second counter-screen – HEK cells, counterscreen 2, counter-screen for KCC2 modulator project, confirmation | HEK293 parental, thallium flux FluoZin-2 fluorescence slope | actives 33% (n = 3,700) | AID 1718, 2009 | shares compounds with KCC2 mod | thallium flux slope at 10 µM;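 active = thallium flux slope above the same plate's solvent-control mean plus 3 SD in both duplicate wells; inconclusive = duplicate wells that disagreed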;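 note: run without ouabain in cells lacking the KCC2 cotransporter; slope of fluorescence scaled to its starting value between 10 and 20 s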
Starred values were filed as active, the others as inactive.

How did CCCCN(C)CCC(=O)Nc1ccc2c(c1)CCC2 do in these assays?
MrgX1 agonist: inactive; RGS4 pot: inactive; RGS4 block: inactive; MrgX1 antagonist: inactive; KCC2 mod: 6.09*; MrgX1 allo act: inactive; KCC2 secondary: 0.00669; KCC2 bumet counter: inconclusive; KCC2 sec2: 0.031; HEK293 Tl flux: 0.00798; KCC2 ouabain: 0.0185; HEK293 Tl flux2: 0.0113

How did Cc1c(/C=C2\NC(=O)NC2=O)c2ccccc2n1C do in these assays?
MrgX1 agonist: inactive; RGS4 pot: inactive; RGS4 block: inactive; MrgX1 antagonist: inactive; MrgX1 allo act: inactive

What do the screens show for `COC(=O)CCNC(=O)c1ccc2nc(Cc3ccc(OC)cc3)oc2c1`?
MrgX1 agonist: inactive; RGS4 pot: inactive; RGS4 block: inactive; MrgX1 antagonist: inactive; MrgX1 allo act: inactive

Results for COc1ccc(C(=O)C2CCCN(C(=O)c3cccc(Cl)c3F)C2)cc1OC (configuration not stated) ?
MrgX1 agonist: inactive; RGS4 pot: inactive; RGS4 block: inactive; MrgX1 antagonist: inactive; MrgX1 allo act: inactive

Results for COc1ccccc1-n1c(SC(C)C(=O)NCC2CCCO2)nc2cc(Cl)ccc2c1=O (configuration not stated) ?
MrgX1 agonist: inactive; RGS4 pot: inactive; RGS4 block: inactive; MrgX1 antagonist: inactive; MrgX1 allo act: inactive

Results for Cc1c(N=C2Nc3cccc4cccc2c34)c(=O)n(-c2ccccc2)n1C ?
MrgX1 agonist: inactive; RGS4 pot: inactive; RGS4 block: inactive; MrgX1 antagonist: inactive; KCC2 mod: -2.9*; MrgX1 allo act: inactive; KCC2 secondary: inconclusive; KCC2 bumet counter: 0.0051; KCC2 sec2: 0.0258*; HEK293 Tl flux: 0.00843; KCC2 ouabain: 0.0162*; HEK293 Tl flux2: 0.00978

What do the screens show for `COc1ccc2c(c1)O[C@H](c1ccc3c(c1)OCO3)[C@@H](OC(=O)Nc1cc(OC)c(OC)c(OC)c1)C2=O`?
MrgX1 agonist: inactive; RGS4 pot: inactive; RGS4 block: inactive; MrgX1 antagonist: inactive; KCC2 mod: 0.821; MrgX1 allo act: inactive

Results for COC(=O)C1=NN(C(=O)c2ccc(Br)cc2)C(O)(C(C)(C)C)C1 (configuration not stated) ?
KCC2 mod: 65.8*; KCC2 secondary: 0.0486*; KCC2 bumet counter: 0.136*; KCC2 sec2: 0.0464*; HEK293 Tl flux: inconclusive; KCC2 ouabain: 0.0995*; HEK293 Tl flux2: 0.0215*

What do the screens show for `C/C(N)=C(/C#N)C(=O)CSc1nc2ccccc2c(=O)n1Cc1ccc(F)cc1`?
MrgX1 agonist: inactive; RGS4 pot: inactive; RGS4 block: inactive; MrgX1 antagonist: inactive; KCC2 mod: 95.1*; MrgX1 allo act: inactive; KCC2 secondary: inconclusive; KCC2 bumet counter: 0.0708*; KCC2 sec2: 0.0526*; HEK293 Tl flux: 0.0641*; KCC2 ouabain: 0.0614*; HEK293 Tl flux2: 0.0565*

How did O=C(O)c1ccc(N2CC3CC(C2)c2cccc(=O)n2C3)c(NC(=S)Nc2ccc(Cl)cc2Cl)c1 (configuration not stated) do in these assays?
MrgX1 agonist: inactive; RGS4 pot: inactive; RGS4 block: inactive; MrgX1 antagonist: inactive; KCC2 mod: 14.7*; MrgX1 allo act: inactive; KCC2 secondary: 0.0113; KCC2 bumet counter: 0.015*; KCC2 sec2: 0.0355; HEK293 Tl flux: inconclusive; KCC2 ouabain: inconclusive; HEK293 Tl flux2: 0.0128

Results for C#CCOc1ccc(C2C(C#N)=C(N)Oc3cc(O)ccc32)cc1 (configuration not stated) ?
MrgX1 agonist: inactive; RGS4 pot: inactive; RGS4 block: inactive; MrgX1 antagonist: inactive; MrgX1 allo act: inactive

Results for O=C(OCCCCN1C(=O)c2ccccc2C1=O)c1n[nH]c2ccccc12 ?
MrgX1 agonist: inactive; RGS4 pot: inactive; RGS4 block: inactive; MrgX1 antagonist: inactive; KCC2 mod: -2.92*; MrgX1 allo act: inactive; KCC2 secondary: 0.00476; KCC2 bumet counter: 0.00674*; KCC2 sec2: 0.0282; HEK293 Tl flux: inconclusive; KCC2 ouabain: inconclusive; HEK293 Tl flux2: 0.0105

What do the screens show for `O=C(CCCN1C(=O)/C(=C\c2cccs2)SC1=S)Nc1ccc(C(=O)O)cc1`?
MrgX1 agonist: inactive; RGS4 pot: inactive; RGS4 block: inactive; MrgX1 antagonist: inactive; KCC2 mod: -1.71; MrgX1 allo act: inactive

How did CCC1(c2ccc(Cl)cc2)NC(=S)N(c2ccc(C)c(C)c2)N1 (configuration not stated) do in these assays?
MrgX1 agonist: inactive; RGS4 pot: inactive; RGS4 block: inactive; MrgX1 antagonist: inactive; KCC2 mod: 93.1*; MrgX1 allo act: inactive; KCC2 secondary: 0.0496*; KCC2 bumet counter: 0.12*; KCC2 sec2: 0.0445*; HEK293 Tl flux: 0.102*; KCC2 ouabain: 0.0871*; HEK293 Tl flux2: 0.0376*
